These results are taken from ChEMBL document CHEMBL5252513, “Identification of a Benzoisoxazoloazepine Inhibitor (CPI-0610) of the Bromodomain and Extra-Terminal (BET) Family as a Candidate for Human Clinical Trials” (J Med Chem, 2016).

The nature of series [1]: Protein binding in dog plasma. As to conditions: read-out: PPB (converted). Type of series: ADME, cell-free, Canis lupus familiaris.
In series [2] the target is T1, CREB-binding protein (Homo sapiens, UniProt Q92793). As to the kind of experiment: Binding affinity to CBP bromodomain (unknown origin) incubated for 60 mins by TR-FRET assay.
Series [3] in a line: Toxicity in dog assessed as degeneration of testicular seminiferous epithelium at 2 to 6 mg/kg,po QD consecutive for 14 days followed by 2 weeks recovery period. Particulars: in vivo, 336 h, dose 2-6 mg/kg, time 14 day. Type of series: organism-based, Canis lupus familiaris. Summed up:
(§1)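 Oral suspension given once daily for 14 consecutive days (rat 2, 6, 20 mg/kg; dog 2, 4, 6 mg/kg) in dose range-finding and GLP repeat-dose studies, GLP arms with an added 2-week recovery period; histopathology and clinical pathology findings recorded.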

Series [4] relates to MV4-11. As to the kind of experiment: Antitumor activity against human MV4-11 cells xenografted in BALB/c mouse assessed as tumor growth inhibition at 30 mg/kg,po QD for 28 days. It counts as functional. As to conditions: MV4-11, 672 h, time 28 day, read-out: TGI. A digest of the protocol: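 Single-agent efficacy in MV-4-11 AML mouse xenograft. Tumor volume (mm3) and percent body-weight change were tracked over the treatment days.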
In general terms: In xenograft studies the graft and the host belong to different species.

The nature of series [5]: Volume of distribution at steady state in rat at 1 mg/kg,iv. Particulars: in vivo, read-out: Vdss. It counts as ADME, organism-based.
The nature of series [6]: Oral bioavailability in rat at 5 mg/kg. As to conditions: in vivo. Type of series: ADME, organism-based.
A short description of series [7]: Oral bioavailability in dog at 2.5 mg/kg. Particulars: in vivo. It counts as ADME, organism-based, Canis lupus familiaris.
Series [8] concerns the target T2, ATPase family AAA domain-containing protein 2 (Homo sapiens, UniProt Q6PL18).
T2 sequence (Q6PL18 whole entry): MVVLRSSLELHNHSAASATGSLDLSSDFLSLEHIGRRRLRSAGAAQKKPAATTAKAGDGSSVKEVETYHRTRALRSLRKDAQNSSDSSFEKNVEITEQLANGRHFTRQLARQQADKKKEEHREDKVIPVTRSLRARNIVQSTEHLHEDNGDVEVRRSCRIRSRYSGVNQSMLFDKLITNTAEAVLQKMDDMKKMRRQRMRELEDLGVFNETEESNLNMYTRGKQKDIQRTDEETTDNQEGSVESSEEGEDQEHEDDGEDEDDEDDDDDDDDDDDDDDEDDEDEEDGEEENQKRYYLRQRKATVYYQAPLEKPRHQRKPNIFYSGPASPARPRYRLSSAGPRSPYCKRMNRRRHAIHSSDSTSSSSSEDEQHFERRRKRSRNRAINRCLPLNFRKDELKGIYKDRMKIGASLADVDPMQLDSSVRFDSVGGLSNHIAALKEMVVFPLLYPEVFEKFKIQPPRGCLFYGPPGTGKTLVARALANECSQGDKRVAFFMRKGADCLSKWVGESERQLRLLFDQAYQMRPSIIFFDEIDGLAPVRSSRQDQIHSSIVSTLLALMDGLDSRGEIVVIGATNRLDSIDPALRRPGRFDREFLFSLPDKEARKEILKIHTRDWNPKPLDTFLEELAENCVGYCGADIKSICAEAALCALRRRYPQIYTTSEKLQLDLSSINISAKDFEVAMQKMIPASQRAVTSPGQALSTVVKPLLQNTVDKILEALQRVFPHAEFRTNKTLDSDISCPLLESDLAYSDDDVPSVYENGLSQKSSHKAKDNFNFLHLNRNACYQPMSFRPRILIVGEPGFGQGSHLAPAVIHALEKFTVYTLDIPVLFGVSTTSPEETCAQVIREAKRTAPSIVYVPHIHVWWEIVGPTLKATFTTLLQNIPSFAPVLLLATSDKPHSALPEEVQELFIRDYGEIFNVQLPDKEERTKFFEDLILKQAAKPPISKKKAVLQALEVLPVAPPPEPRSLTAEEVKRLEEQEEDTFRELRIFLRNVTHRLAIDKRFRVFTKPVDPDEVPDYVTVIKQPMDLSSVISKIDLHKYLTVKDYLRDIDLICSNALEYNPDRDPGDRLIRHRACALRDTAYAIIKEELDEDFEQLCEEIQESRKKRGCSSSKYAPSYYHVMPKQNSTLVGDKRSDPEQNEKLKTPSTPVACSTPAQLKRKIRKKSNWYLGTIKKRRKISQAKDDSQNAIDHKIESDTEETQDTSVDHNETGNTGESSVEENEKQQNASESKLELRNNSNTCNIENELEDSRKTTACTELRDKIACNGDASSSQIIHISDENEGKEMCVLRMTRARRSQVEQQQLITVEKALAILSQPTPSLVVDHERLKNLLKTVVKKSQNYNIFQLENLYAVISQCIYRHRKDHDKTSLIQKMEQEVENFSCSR
As to the kind of experiment: Displacement of biotinylated JQ1 from ATAD2 bromodomain (unknown origin) incubated for 20 mins by AlphaLISA assay. In general terms: Alpha assays give light when donor and acceptor beads are brought close together.

Series [9] in a line: Volume of distribution at steady state in dog at 0.5 mg/kg,iv. It counts as ADME, organism-based, Canis lupus familiaris. As to conditions: in vivo, read-out: Vdss.
The nature of series [10]: Initial plasma concentration in human patient with progression lymphoma at 300 mg,po QD and measured after 24 hrs. It counts as ADME. Particulars: read-out: C0. A digest of the protocol:
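Trough plasma concentration taken as concentration at 24 h after oral dosing, 300 mg cohort, patients with hematologic malignancies.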

Series [11] deals with MV4-11. In words: In vivo inhibition of BRD4 in human MV4-11 cells xenografted in BALB/c mouse assessed as reduction in cellular MYC mRNA expression level in tumor at 15 mg/kg,sc BID and measured for 8 to 12 hrs by PCR anlaysis. Particulars: time 8-12 hrs. It counts as functional, organism-based. Summed up: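 Pharmacodynamic study in MV-4-11 AML mouse xenograft. Dosing was 15 mg/kg subcutaneous twice daily. At 4, 8 and 12 h after the second dose, MYC mRNA was measured against vehicle, and compound levels were measured in plasma and tumor. Free plasma concentration was estimated alongside total levels.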

Series [12] in a line: Cmax in human patient with progression lymphoma at 300 mg,po QD consecutively for 14 days. Details: time 14 day, dose 300 mg, route po. As to conditions: in vivo. Type of series: ADME. A digest of the protocol: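 Phase I trial in patients with hematologic malignancies, oral dosing once daily with escalating cohorts; values are from the 300 mg dose on day 14. AUC0-24 was taken as exposure over 24 h. Apparent clearance was calculated as Dose/AUC0-24.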

Series [13] has as its system MV4-11. In words: Antitumor activity against human MV4-11 cells xenografted in BALB/c mouse assessed as slower tumor regrowth after drug therapy removal at 10 mg/kg,sc BID in presence of doxorubicin at 2 mg/kg,iv BIW for 28 days. Type of series: functional, organism-based. Particulars: time 28.0 day.
Series [14] is described as follows: Tmax in rat at 5 mg/kg,po. As to conditions: in vivo. Type of series: ADME, organism-based.
Series [15] addresses T2, ATPase family AAA domain-containing protein 2. As to the kind of experiment: Binding affinity to ATAD2 bromodomain (unknown origin) incubated for 60 mins by TR-FRET assay. (TR-FRET usually uses a lanthanide donor and a delayed reading to cut background.)
A short description of series [16]: Toxicity in rat assessed as lymphoid depletion at 2 to 20 mg/kg,po QD consecutive for 14 days followed by 2 weeks recovery period. Type of series: organism-based. Particulars: in vivo, 336 h, dose 2-20 mg/kg, time 14 day. Summed up:
as §1

The target of series [17] is Histone acetyltransferase KAT2B (Homo sapiens, UniProt Q92831). As to the kind of experiment: Displacement of biotinylated JQ1 from PCAF bromodomain (unknown origin) incubated for 20 mins by AlphaLISA assay.
The nature of series [18]: Toxicity in rat assessed as GI mucosal erosion at 2 to 20 mg/kg,po QD consecutive for 14 days followed by 2 weeks recovery period. It counts as organism-based. As to conditions: in vivo, 336 h, dose 2-20 mg/kg, time 14 day. Summed up:
as §1

For series [19], the target named is T1, CREB-binding protein. As to the kind of experiment: Displacement of biotinylated JQ1 from CBP bromodomain (unknown origin) incubated for 20 mins by AlphaLISA assay.

In general, IC50 refers to the concentration needed to halve the response being measured. Higher therefore signals weaker potency. Usually bioavailability stands for dose-corrected exposure relative to a reference, in per cent. The term Cmax denotes the maximum level reached in the sampled fluid or tissue. Broadly, the Tmax is the time from dosing to the highest level.

Each structure is given as a SMILES string. The source made the active and inactive calls. The rule behind the calls is not given here.

T1 sequence (Q92793 whole entry): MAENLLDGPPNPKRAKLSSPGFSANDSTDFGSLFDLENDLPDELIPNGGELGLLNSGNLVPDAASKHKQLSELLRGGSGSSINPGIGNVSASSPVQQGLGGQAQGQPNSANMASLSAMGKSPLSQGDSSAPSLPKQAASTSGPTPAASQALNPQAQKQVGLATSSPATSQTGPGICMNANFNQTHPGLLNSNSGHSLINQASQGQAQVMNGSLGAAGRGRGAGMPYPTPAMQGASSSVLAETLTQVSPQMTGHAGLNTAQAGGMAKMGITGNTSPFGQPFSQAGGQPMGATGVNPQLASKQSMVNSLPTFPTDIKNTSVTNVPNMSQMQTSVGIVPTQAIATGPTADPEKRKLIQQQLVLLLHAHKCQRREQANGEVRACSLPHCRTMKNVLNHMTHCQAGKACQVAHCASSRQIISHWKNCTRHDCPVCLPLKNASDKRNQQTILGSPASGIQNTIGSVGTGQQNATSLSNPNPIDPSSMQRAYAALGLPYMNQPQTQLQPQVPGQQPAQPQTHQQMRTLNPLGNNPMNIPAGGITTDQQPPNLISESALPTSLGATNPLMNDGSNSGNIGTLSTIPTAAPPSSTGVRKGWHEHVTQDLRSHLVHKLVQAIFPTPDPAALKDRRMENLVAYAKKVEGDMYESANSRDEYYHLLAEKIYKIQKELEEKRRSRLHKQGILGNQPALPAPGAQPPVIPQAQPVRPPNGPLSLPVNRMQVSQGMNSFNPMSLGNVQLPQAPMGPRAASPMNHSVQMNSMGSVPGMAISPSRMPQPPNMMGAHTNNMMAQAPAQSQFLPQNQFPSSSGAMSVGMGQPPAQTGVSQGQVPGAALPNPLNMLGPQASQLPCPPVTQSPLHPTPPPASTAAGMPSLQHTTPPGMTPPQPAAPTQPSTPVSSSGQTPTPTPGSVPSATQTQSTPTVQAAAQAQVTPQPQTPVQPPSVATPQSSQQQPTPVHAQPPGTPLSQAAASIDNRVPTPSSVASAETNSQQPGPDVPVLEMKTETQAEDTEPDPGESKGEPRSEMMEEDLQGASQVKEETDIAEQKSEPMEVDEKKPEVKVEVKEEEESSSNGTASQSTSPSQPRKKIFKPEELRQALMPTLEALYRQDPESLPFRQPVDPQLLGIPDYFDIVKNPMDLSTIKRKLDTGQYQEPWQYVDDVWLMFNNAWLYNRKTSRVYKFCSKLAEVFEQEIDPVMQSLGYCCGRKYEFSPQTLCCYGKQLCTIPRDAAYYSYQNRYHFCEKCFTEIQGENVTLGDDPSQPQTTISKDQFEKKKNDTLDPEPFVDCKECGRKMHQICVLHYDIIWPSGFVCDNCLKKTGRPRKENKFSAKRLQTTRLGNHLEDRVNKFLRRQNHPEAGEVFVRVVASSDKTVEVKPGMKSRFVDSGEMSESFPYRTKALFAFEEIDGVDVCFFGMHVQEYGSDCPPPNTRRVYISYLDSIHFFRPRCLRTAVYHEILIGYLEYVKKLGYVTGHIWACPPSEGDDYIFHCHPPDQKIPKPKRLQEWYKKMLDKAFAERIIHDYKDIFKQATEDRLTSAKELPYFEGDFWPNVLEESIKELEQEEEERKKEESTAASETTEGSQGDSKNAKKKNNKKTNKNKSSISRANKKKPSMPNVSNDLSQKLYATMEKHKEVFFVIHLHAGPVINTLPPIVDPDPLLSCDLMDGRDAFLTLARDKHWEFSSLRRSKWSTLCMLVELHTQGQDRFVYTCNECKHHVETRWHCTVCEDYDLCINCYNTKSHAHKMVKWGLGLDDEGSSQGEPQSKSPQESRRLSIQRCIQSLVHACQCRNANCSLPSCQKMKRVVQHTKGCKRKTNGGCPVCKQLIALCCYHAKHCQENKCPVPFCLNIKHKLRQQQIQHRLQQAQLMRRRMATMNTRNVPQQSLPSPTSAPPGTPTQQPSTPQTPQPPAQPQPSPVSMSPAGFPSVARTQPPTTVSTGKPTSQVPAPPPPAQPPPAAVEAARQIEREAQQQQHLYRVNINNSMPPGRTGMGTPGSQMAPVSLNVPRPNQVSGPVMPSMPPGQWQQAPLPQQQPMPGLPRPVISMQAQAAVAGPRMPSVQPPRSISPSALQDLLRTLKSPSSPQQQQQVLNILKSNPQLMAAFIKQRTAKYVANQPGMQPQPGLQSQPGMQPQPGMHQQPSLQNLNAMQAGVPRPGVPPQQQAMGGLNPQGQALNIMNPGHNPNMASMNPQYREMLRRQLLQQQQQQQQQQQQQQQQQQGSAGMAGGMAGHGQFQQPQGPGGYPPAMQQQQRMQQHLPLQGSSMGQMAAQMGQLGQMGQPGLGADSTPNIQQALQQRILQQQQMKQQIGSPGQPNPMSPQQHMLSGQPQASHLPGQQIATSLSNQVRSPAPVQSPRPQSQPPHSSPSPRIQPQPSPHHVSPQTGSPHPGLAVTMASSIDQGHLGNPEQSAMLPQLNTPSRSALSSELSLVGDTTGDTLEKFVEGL
Chain of Histone acetyltransferase KAT2B (Q92831 whole entry): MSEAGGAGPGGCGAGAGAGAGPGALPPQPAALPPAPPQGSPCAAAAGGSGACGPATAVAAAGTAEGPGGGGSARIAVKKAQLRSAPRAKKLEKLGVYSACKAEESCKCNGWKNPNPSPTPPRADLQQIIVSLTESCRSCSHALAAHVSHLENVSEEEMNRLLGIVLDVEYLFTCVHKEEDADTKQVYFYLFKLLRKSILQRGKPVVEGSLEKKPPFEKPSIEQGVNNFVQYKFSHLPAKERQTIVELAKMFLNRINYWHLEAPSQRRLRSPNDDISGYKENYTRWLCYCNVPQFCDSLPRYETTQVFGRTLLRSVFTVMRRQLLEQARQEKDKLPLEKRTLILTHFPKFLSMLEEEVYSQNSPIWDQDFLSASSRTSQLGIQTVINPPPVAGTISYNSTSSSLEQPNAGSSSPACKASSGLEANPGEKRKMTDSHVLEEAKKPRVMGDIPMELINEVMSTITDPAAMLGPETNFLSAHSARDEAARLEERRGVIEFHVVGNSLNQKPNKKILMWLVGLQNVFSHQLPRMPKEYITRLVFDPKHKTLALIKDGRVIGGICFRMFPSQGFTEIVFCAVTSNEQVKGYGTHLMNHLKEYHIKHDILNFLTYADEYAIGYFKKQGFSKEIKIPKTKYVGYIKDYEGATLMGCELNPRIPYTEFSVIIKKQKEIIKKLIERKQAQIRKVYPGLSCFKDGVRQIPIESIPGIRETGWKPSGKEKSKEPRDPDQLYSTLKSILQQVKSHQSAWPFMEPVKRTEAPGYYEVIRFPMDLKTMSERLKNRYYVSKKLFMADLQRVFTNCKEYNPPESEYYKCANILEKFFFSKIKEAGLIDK

With `Cc1noc2c1-c1ccccc1C(c1ccc(Cl)cc1)=N[C@H]2CC(N)=O` [PELABRESIB], the fraction unbound in [1] is 0.04. Besides, the IC50 at CREB-binding protein [2] is over 20 µM; in series [8] it was over 80 µM; in series [15], over 80 µM; in series [17], over 20 µM; at CREB-binding protein [19], over 20 µM. Further, the Activity result in [3], in series [16] and in series [18] was “Toxic” in each case. Besides, the inhibition in vivo at 30 mg/kg in the series on MV4-11 [4] amounted to 41%. Moreover, the Vd in series [5] is 1.3 L/kg; in series [9], 1.2 L/kg. In addition, the bioavailability came to 76% in series [6] and 45% in series [7]. Moreover, the concentration at 24 h in [10] was 0.22 µM. Also, the inhibition result in the series with MV4-11 [11] was “inactive”. Further, in [12], the Cmax worked out at 5.9 µM. In addition, the outcome with MV4-11 [13] was Active. The time to peak (Tmax) in series [14] worked out at 1.2 h.
